Assay results reported in article PMC11022046 (iScience, 2024).
Where a name gives a salt, the structure may show the parent alone.

Experiments:
H1299 lung cancer cells [1] = assay: SRB proliferation assay; assay type: cell-based; conditions: Homo sapiens, NCI-H1299, 72 h, read-out: SRB IC50
Method in brief: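 H1299 cells (RPMI/10% FBS) seeded the day before, then given serial half dilutions from 20 μM down to 0.078 μM for 72 h. Fixed in cold 10% TCA for 1 h and stained 15 min with 0.4% SRB. Washed with water and 1% acetic acid, dye dissolved in 10 mM Tris pH 10.5, OD read at 560 nm. Normalized to DMSO; IC₅₀ with 95% CI by nonlinear regression. Three biological × three technical replicates.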

H1299 lung cancer cells [2] = assay: WST-8 proliferation assay; assay type: cell-based; conditions: Homo sapiens, NCI-H1299, 72 h, read-out: WST IC50
Method in brief: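 H1299 cells (RPMI/10% FBS) seeded the day before, then given serial half dilutions from 20 μM down to 0.078 μM for 72 h. WST-8 reagent added to the medium at 1:10, 2 h at 37°C, OD read at 450 nm; both adherent and non-adherent cells counted. Normalized to DMSO; IC₅₀ with 95% CI by nonlinear regression. Three biological × three technical replicates.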

[3] = Caco-2 permeability assay; assay type: in vitro ADME; conditions: human
Method in brief: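 Caco-2 monolayers grown to confluence on transwells, with integrity checked by TEER. Test compound (5 μM) added to the apical or the basolateral side to give transport direction. After 2 h, donor and receiver samples quantified by LC-MS/MS. Lucifer Yellow used to check leakage. Propranolol (high absorption) and digoxin (high efflux) served as controls.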

[4] = In vivo pharmacokinetics, single IP dose; design: species or system BALB/c mice
Method in brief: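 Female BALB/c mice (8–14 weeks) given 5 mg/kg by single IP injection in 1% DMSO/99% water. Plasma sampled at 0.25, 0.5, 1, 2, 4, 6, 8 and 24 h. Compound quantified by LC-MS/MS with calibration standards and QC samples. Terminal elimination half-life and maximum concentration derived; n = 3 mice per treatment.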

H1299 cells [5] = assay: TMRM flow cytometry with oligomycin; assay type: cell-based, human; conditions: H1299, 1 μM, 48 h, + 1 μM oligomycin, mean of three replicates
Method in brief: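 H1299 cells (1.75 × 10⁵ per 10 cm plate) exposed 48 h to 1 μM or to DMSO. Attached and floating cells pooled and stained with 2 nM TMRM in phenol-red-free RPMI with 2% dialyzed FBS for 30 min at 37°C. Oligomycin (1 μM) added during the TMRM incubation, then flow cytometry. Three biological replicates.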

H1299 cells [6] = assay: 3D spheroid invasion assay; assay type: cell-based, human; conditions: H1299 spheroids in basement membrane matrix, 2 μM, 48 h
Method in brief: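 H1299 spheroids formed over 3 days from 3 × 10³ cells/well in low-attachment wells. Embedded in Matrigel containing 0.5, 1 or 2 μM compound, with compound also in the medium, and incubated 48 h. Imaged at Day 0 and Day 2 with a 4× objective; perimeter outlined. Invasion area = Day 2 area minus Day 0 area. At least four spheroids per treatment in each of three biological replicates.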

H1299 cells [7] = assay: Extracellular lactate assay; assay type: cell-based, human; conditions: H1299, 1 and 2 μM, 48 h
Method in brief: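 H1299 seeded at 3.75 × 10⁴ or 7.5 × 10⁴ cells/well, then treated 48 h with 1 or 2 μM or with DMSO. Medium passed through a 3K cutoff filter at 14,000 × g, 15 min, 4°C. Lactate measured with a WST-based kit on medium diluted 1:20, in triplicate, against a standard curve. Values normalized to cell count and DMSO; three biological replicates.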

H1299 cells [8] = assay: Mitochondrial structure by electron microscopy; assay type: cell-based, human; conditions: H1299, 48 h, 1 or 2 μM
Method in brief: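 H1299 cells (1.75 × 10⁵ per 10 cm plate) exposed 48 h to 1 or 2 μM or to DMSO, then scraped and pelleted. Pellets fixed 4 h at room temperature in 2.0% paraformaldehyde/2.5% glutaraldehyde in 0.1 M cacodylate, pH 7.2. Post-fixed in 1.0% osmium tetroxide for 1 h; en bloc 2% aqueous uranyl acetate, 20 min, 60°C. Three biological replicates.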

[9] = female, BALB/c, mouse, plasma, ip, 5 mg/kg

Structure (SMILES): CCCCC(CC)CNC(=N)NC(=N)NCCCCCCNC(=N)NC(=N)NCC(CC)CCCC (stereo not shown) [Alexidine, Alexidine dihydrochloride]
- IC50 (H1299 lung cancer cells [1]): 1 µM
- IC50 (H1299 lung cancer cells [2]): 2.5 µM
- efflux ratio at 2 h, 5 μM [3]: > 5.37
- Cmax [4, 9]: 268 ng/mL
- half-life [4, 9]: 9.5 h
- tolerability in mice ([4]; mice, IP): tolerated in mice
- percentage of cells unable to hyperpolarize with oligomycin (TMRM-low population) (H1299 cells [5]): 18.1%
- invasive area, % of the control (H1299 cells [6]): 36.8%
- effect on extracellular lactate (H1299 cells [7]): increased lactate concentration
- effect on mitochondrial structure (H1299 cells [8]): disrupted mitochondrial structure
